Screening results (PubChem BioAssay)
DAX1 inh-1 = blocks DAX1 repression of SF-1 activated StAR promoter; HEK293T StAR-luciferase reporter, SF-1/DAX-1 repression relief; inhibition, % at 6.8 µM; 370,000 compounds, 1.1% hits; AID 652010;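 active = inhibition above the mean over all tested compounds plus 3 SD, cut at about 3.6% in these data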;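 note: 0% = DAX-1 cells with DMSO and 100% = cells lacking DAX-1 with DMSO; higher inhibition means more luminescence from relief of DAX-1 repression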
NR2E3 ag-1 = NR2E3 (human) agonism; Q9Y5X4; GST-NR2E3/biotin-RetCOR TR-FRET, 1536-well; 320,000 compounds, 0.12% hits; inhibition of corepressor binding, % at 4.78 µM; AID 2300;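 active = percent inhibition above the cutoff of mean plus 3 SD of all tested compounds, set per screening campaign, cut at about 20% in these data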;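 note: 0% = DMSO wells and 100% = biotin wells as full block of FRET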
Target sequence (Q9Y5X4 whole entry, looked up): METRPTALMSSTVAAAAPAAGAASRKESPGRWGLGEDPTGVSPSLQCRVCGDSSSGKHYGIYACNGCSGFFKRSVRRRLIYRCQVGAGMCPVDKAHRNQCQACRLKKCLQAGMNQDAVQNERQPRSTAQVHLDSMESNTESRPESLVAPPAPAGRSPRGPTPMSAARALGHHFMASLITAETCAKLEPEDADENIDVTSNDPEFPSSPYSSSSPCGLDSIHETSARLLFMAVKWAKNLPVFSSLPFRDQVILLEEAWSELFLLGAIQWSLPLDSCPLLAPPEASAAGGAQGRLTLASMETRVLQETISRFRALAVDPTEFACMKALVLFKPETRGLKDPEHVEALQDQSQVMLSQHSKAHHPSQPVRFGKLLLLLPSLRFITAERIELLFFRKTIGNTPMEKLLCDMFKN
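Material: NR2E3–RetCOR corepressor complex / Amount: 1.35 nM GST-NR2E3 / Medium: Tris pH 7.5 / Compound: single nominal compound dose of 4.8 µM / Incubation: 5 h at 4 °C / Technique: TR-FRET, Eu(K)-anti-GST donor, streptavidin-D2 acceptor, ex 340, em 617/671 nm / Read-out basis: percent loss of FRET ratio relative to control wells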
SMARCA2 activ = activators of SMARCA2 function; activation, % at 9.1 µM; MG213 cells, MMTV-luciferase reporter, dexamethasone, overnight; 370,000 compounds, 1% hits; in the data active = activation above about 7.8%;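 note: 0% = vehicle wells and 100% = reference activator wells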
DAX1 inh-2 = inhibitors of human orphan nuclear receptor DAX1 (NR0B1) | P51843 | 340,000 compounds, 0.99% hits | HEK293 Gal4-DAX1 luciferase reporter, luminescence | AID 504766 | inhibition, % at 6.75 µM;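 active = inhibition above the mean over all tested compounds plus 3 SD, cut at about 4.2% in these data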;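 note: 0% = DAX1-transfected cells with DMSO and 100% = empty-vector control cells with DMSO; inhibition shows as a rise in luminescence from relieved DAX1 repression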
Target sequence (P51843 207-470 limits assumed): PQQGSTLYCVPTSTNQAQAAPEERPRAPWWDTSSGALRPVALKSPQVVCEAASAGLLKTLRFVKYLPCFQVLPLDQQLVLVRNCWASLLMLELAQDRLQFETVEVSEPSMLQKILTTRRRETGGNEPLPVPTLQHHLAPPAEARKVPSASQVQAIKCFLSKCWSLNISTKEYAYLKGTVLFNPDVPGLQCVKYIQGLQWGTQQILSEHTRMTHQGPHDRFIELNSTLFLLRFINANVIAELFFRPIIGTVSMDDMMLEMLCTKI
NR2E3 ag-2 = agonists of human NR2E3 nuclear receptor. CHO-S Gal4-NCOR/VP16-NR2E3 two-hybrid, luciferase. inhibition of corepressor binding, % at 3.98 µM. 360,000 compounds, 0.35% hits. AID 602229;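 active = inhibition above the mean of all tested compounds plus 3 SD, cut at about 70% in these data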;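 note: 0% = DMSO with NR2E3 transfected cells and 100% = cells lacking NR2E3 construct; higher means lower luciferase signal from less NR2E3 corepressor binding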
JMJD2C inh = inhibitors of human GASC-1 (JMJD2C) demethylase; Q9H3R0; inhibition, % at 2.35 µM; 330,000 compounds, 0.069% hits; GST-JMJD2C(1-420) H3K9me3 demethylation, DELFIA europium;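 active = more than half of a compound's replicate wells show inhibition beyond 50%, single wells judged on their own value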;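 note: signal counts dimethyl H3K9 product captured on neutravidin plate; 0% = median of DMSO wells and 100% = 0.3 times that DMSO median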
Active calls of the source: *; . = no result given. Rows were chosen to be rich in hits. Some 3.2% of all compounds tested hit in one or more screens of this group.

SMILES | DAX1 inh-1 | NR2E3 ag-1 | SMARCA2 activ | DAX1 inh-2 | NR2E3 ag-2 | JMJD2C inh
COC(=O)[C@]12C[C@H](CC(=O)N3CCN(C(=O)c4ccco4)CC3)C(=O)N(CCC3=CCCCC3)C1=C[C@H](C1CCCC1)O[C@@H]2C | 0 | . | -2 | . | . | .
COC(=O)C1CN(Cc2cn(Cc3ccccc3)nn2)CCS(=O)(=O)N1Cc1ccc(C)cc1 (stereo not drawn) | -1 | . | -4 | . | . | .
C=CCN1C(=O)[C@H](CC(=O)N2CCSCC2)[C@@]2(C(=O)OCC)CCCC=C12 | 1 | . | 0 | . | . | .
CCCC[C@H](C(=O)N(C)c1ccccc1)[C@@H](O)c1ccc2ccccc2c1 | -1 | . | -4 | . | . | .
CCOC(=O)c1sc(NC(=O)Nc2ccc(F)cc2)nc1C | 3.7* | -3 | 2 | 2 | -121 | -1
O=C(O)c1ccc(NC(=O)c2ccccc2NC(=O)c2ccccc2Cl)cc1 | 0 | 1 | -1 | 4.5* | -6 | 37
CN(Cc1ccccc1)C(=O)OCc1cn(Cc2ccc(Cl)cc2)nn1 | -1 | . | -1 | . | . | .
COc1cc(C(=O)O/N=C(\N)c2ccc([N+](=O)[O-])cc2)cc(OC)c1OC | 0 | 7 | 1 | 0 | -5 | 1
COc1ccc(CNC(=O)c2sc(=O)n(Cc3ccc(C)cc3)c2C)cc1OC | -3 | . | -2 | . | 23 | .
CCn1c(C)nc2cc(-c3nc4n(n3)Cc3ccccc3-4)ccc21 | . | 2 | . | -7 | 97* | 8
O=C1CC(NCCc2ccccc2)C(=O)N1CCc1ccccc1 (stereo not drawn) | 0 | -3 | -2 | 0 | 5 | 5
CCN(CC)CCCNC(=O)c1cc2c(=O)n(C)c3ccccc3c2n1C | 3 | 5 | -1 | 7.5* | 14 | 3
O=c1cc(-c2ccc(O)cc2)oc2cc(O)cc(O)c12 | 3.8* | -2 | 0 | 2 | -39 | 12
C1CCc2nc3c(nc2C1)CCCC3 | 1 | -2 | 2 | 5.0* | -13 | -4
CC(=O)Nc1ccc(/C=N/Nc2nncc3ccccc23)cc1 | 1 | . | 4 | 5.0* | -147 | -15
CC(Oc1ccccc1)C(=O)NC1=NCCS1 (stereo not drawn) | 4.0* | -1 | 3 | 4 | -14 | 16
Cc1ccc(C2=NN(C(=O)CCC(=O)O)C(c3cccs3)C2)cc1 (stereo not drawn) | 0 | 0 | -4 | -1 | -18 | 11
CCOC(=O)[C@@]12CCCC3=C1N(CCC3)C(=O)[C@H]2CC(=O)NCc1cccc2ccccc12 | 1 | . | -2 | . | . | .
O=C(Nc1cccc(Cl)c1)Nc1nnc(-c2ccncc2)s1 | -2 | 0 | -9 | -4 | 89* | -9
COc1ccccc1/C=C/C(=O)NC(=S)N1CCN(C)CC1 | 3.9* | . | 0 | 3 | 12 | 16
OCc1ccccc1O[C@@H]1O[C@H](CO)[C@@H](O)[C@H](O)[C@H]1O | 1 | 1 | 3 | 3 | -15 | -15
O=C1N=C(N2CCOCC2)S/C1=C1\C(=O)N(Cc2ccccc2)c2ccccc21 | 0 | 1 | 1 | 4.4* | 0 | -20
Nc1ccc(-c2nc3ncccc3o2)c(Cl)c1 | 3 | 0 | 5 | 5.6* | -101 | 3
CCN(C(=O)[C@@H](C)[C@@H](O)c1ccc2ccccc2c1)c1ccccc1 | -1 | . | -2 | . | . | .
Cc1cccc(NC(=O)CCC2CCN(C(=O)C3CC=CCC3)CC2)c1 (stereo not drawn) | -3 | 3 | -1 | 0 | -21 | 0
SMILES | DAX1 inh-1 | NR2E3 ag-1 | SMARCA2 activ | DAX1 inh-2 | NR2E3 ag-2 | JMJD2C inh
CN(C)c1cccc(/C=C2\CC3(OC(=O)C4CCCC4)CCCN2C3)c1 (stereo not drawn) | 0 | . | -2 | . | . | .
S=C(NCc1ccccc1Cl)Nc1ccccc1Cl | 0 | 1 | 1 | 7.4* | -11 | .
COc1ccc(CNC(=O)[C@@H](Cc2ccccc2)NC(=O)[C@H]2O[C@@H](n3cnc4c(=O)[nH]c(N)nc43)[C@H](O)[C@@H]2O)cc1 | 0 | . | -1 | . | . | .
COc1ccc(CCN2C(=O)COc3ccccc3C2C(=O)Nc2c(C)cccc2C)cc1OC (stereo not drawn) | -1 | . | 0 | . | -23 | .
Cc1onc(-c2ccccc2)c1CNC(=O)C1COc2ccccc2O1 (stereo not drawn) | 0 | -1 | 1 | 4.6* | -3 | 0
CC(=O)N1CCN2C(=O)C1CCCC(=O)c1cc(C3CCCCC3)ccc12 (stereo not drawn) | 1 | -3 | 1 | 4.3* | 0 | 1
O=C(NCc1csc(-c2cccs2)n1)c1cccc(Cl)c1 | 0 | 2 | 0 | 4.4* | -3 | 2
CC1=C(C(=O)NC(C)CCc2ccccc2)C2(CCC(C)CC2)OC1=O (stereo not drawn) | 0 | 0 | -1 | 5.1* | -14 | 4
Cc1ccc(NC(=O)CSc2nccn2C)cc1F | 4.4* | -2 | 2 | 1 | -49 | 5
C[C@@H]1CCN(C2CC2)S(=O)(=O)c2c(cccc2N2CC[C@@H](O)C2)O1 | -1 | . | -1 | . | . | .
COc1ccc(N(C)C(=O)c2sc(Cl)nc2C)cc1 | 0 | -2 | -1 | 0 | 4 | -3
COc1ccc(Cl)cc1NC(=O)CN(C)C(=O)c1cc2c(s1)CCCC2 | -2 | . | 0 | -2 | 21 | .
C[C@@H]1OC(c2ccccc2)N(C)[C@H]2C[C@H]3c4[nH]c5cccc(-c6ccccc6)c5c4CCN3C[C@@H]12 (stereo partly drawn) | -1 | . | -3 | . | . | .
CC(C)(C)c1ccc(NC(=S)NCc2cccnc2)cc1 | 0 | -1 | -2 | 5.2* | 12 | 5
CCN1CCN(C(=O)c2cc3c(-c4ccc(Cl)cc4)nn(C)c3s2)CC1 | 1 | 4 | -1 | 4.5* | 15 | 7
COc1ccc2c(c1)c(=O)oc1cc(OCC(=O)NC3CC3)ccc12 | 0 | 0 | 1 | 0 | -20 | -1
Cn1c(-c2ccccc2F)cc2onc(-c3ccccc3)c2c1=O | 5.0* | -1 | 7 | 5.5* | -141 | 3
COc1ccc(-c2noc(CCC(=O)Nc3cccnc3)n2)cc1 | -2 | 0 | -1 | -2 | -5 | -5
O=C(NCc1ccncc1)C(=O)N/N=C/c1ccc(OCc2ccccc2)cc1 | -1 | 0 | -2 | 2 | -34 | 11
COc1ccc2oc(C(=O)N3CCCc4ccccc43)c(C)c2c1 | 4.3* | 2 | 1 | 1 | -98 | 4
O=C(Nc1c(F)c(F)c(F)c(F)c1F)OC[C@@H]1CSCCS(=O)(=O)N1 | 3.6* | . | 3 | . | . | .
CCOC(=O)[C@]12CCCC=C1N(Cc1ccc(OC)cc1)C(=O)[C@@H]2CC(=O)NCc1ccc(OC)c(OC)c1 | -1 | . | 1 | . | . | .
CCOCCCNC(=S)N(CCCN(C)C)Cc1cc2cc3c(cc2[nH]c1=O)OCCO3 | 1 | 3 | -1 | 4.7* | -17 | 2
COc1cc(C(=O)Nc2nnc(CC(=O)NCc3ccccc3)s2)cc(OC)c1OC | 2 | 2 | -1 | 4.2* | 11 | -1
CCOC(=O)C1=C(COC(=O)c2cccc(Br)c2)NC(=O)NC1C (stereo not drawn) | 2 | -3 | -1 | -1 | 5 | 20
COCCNC(=S)N(C)[C@H]1C[C@H]2c3[nH]c4c(-c5ccc6c(c5)OCO6)cccc4c3CCN2C[C@H]1[C@H](C)O | -1 | . | -4 | . | . | .
CC(=O)c1ccc(-c2cccc3nccn23)cc1 | 1 | . | -2 | . | -8 | .
